procasp3 activ: activators of human procaspase-3 D3A mutant, primary screen, biochemical, absorbance, PC-3 D3A mutant, single concentration | activation, % at 8.5 µM | AID 463141, 2010 | Caspase-3 (Homo sapiens), P42574 | 330,000 tested, 0.11% active | recombinant procaspase-3 D3A, Ac-DEVD-pNA absorbance 405 nm;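 active = activation above the mean of all tested compounds plus 3 SD, cut at about 21% in these data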
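Assay system – Procaspase-3 D3A mutant, all three cleavage aspartates alanine · Controls – DMSO-only low control, 5 µM PC-3 D3A high control · Schedule – 1 h compound preincubation, 2 h substrate hydrolysis at 25 °C · Signal – 405 nm absorbance of p-nitroaniline, reads at 0 and 120 min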
CHT PAM: CHT positive allosteric modulators, primary screen, cell-based, membrane potential dye, choline EC20; High affinity choline transporter 1 (Homo sapiens), Q9GZV3; CHT-expressing cells; hits give high values; LV-AA mutant CHT in HEK293 cells; B-score at 10 µM; 310,000 tested, 0.49% active;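 active = initial fluorescence not abnormally high and integrated response B-score, plate-corrected, over 3 SD above library mean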
Target sequence (Q9GZV3 whole entry, looked up): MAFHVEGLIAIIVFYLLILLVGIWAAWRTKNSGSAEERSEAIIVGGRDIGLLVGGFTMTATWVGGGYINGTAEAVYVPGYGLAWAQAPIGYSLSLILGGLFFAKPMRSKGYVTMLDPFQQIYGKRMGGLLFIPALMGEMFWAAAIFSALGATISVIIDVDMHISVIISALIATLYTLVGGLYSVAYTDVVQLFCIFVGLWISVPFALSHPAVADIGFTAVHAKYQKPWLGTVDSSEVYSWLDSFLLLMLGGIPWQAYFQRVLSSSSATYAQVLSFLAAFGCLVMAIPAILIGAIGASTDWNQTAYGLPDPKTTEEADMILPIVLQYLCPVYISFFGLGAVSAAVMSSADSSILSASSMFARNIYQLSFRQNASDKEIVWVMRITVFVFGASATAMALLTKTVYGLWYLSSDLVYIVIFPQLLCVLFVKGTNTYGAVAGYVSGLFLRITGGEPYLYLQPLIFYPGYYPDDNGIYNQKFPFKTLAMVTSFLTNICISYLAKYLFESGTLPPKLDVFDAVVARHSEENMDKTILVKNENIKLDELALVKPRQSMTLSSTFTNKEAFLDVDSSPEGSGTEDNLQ
proCasp7 act: procaspase-7 activators, primary screen, counter-screen for procaspase-3 activator project, biochemical, absorbance, HTS, human; recombinant procaspase-7, Ac-DEVD-pNA absorbance 405 nm; D23A/D198A/D206A triple mutant, cannot self-cleave; scale: DMSO 0, 5 µM enzyme 100; activation, % at 8.5 µM; 330,000 tested, 0.093% active; Caspase-7 (Homo sapiens), P55210;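 active = percent activation above the screen-wide mean plus 3 SD, cut at about 25% in these data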
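Replicates: singlicate. Assay system: Procaspase-7 triple mutant (PC-7 D3A). Signal: 405 nm absorbance of p-nitroaniline. Times: 1 h preincubation, 2 h reaction. Buffer or medium: Zinc-free HEPES pH 7.4 with 300 mM NaCl, 0.01% Triton X-100. Also added: DEVD-pNA substrate. Benchmarks: DMSO wells as 0%, DMSO with 5 µM added PC-7 as 100%.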
CHT block: inhibitors of human choline transporter CHT. High affinity choline transporter 1 (Homo sapiens), Q9GZV3. CHT-expressing cells, membrane potential dye, choline response; hits give low values. B-score at 10 µM. 310,000 tested, 0.86% active;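 active = B-score over 3 SD under the library average, and starting fluorescence ratio not unusually high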;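 also: choline stimulus applied at its EC90 after an EC20 pre-addition; B-score computed on integrated fluorescence ratio after choline addition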
CHT inh conf: CHT inhibitors, confirmation, cell-based, membrane potential dye, duplicate; shares compounds with CHT block; CHT-expressing cells, choline membrane potential dye; LV-to-AA substituted CHT, HEK293 cells; CHT activity remaining % of control (hits give low values), % at 10 µM; 2,400 tested, 70% active;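 active = choline transporter activity left, mean of duplicates at 10 µM, below buffer-only control mean minus 3 SD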;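 also: depolarization triggered by choline at its EC90 following an EC20 pre-addition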
HEK293 MPD ctr: membrane potential effects in parental HEK293, counter-screen for CHT inhibitor project, cell-based, membrane potential dye; shares compounds with CHT block; choline response; active = decrease or increase beyond buffer ±3SD; membrane potential ratio readout (active if shifted either direction beyond buffer ±3SD; no single direction) at 10 µM; 2,400 tested, 4% active; AID 493222, 2011;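 also: parental cells lack the transporter so any hit is non-specific; ratio is peak minus trough fluorescence over baseline after EC90 choline challenge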
CHT act confirm: CHT activators, confirmation, cell-based, membrane potential dye, duplicate; shares compounds with CHT PAM; CHT-expressing cells, membrane potential dye fluorescence (FDSS); % of choline EC20–EC90 response window; HEK293 expressing CHT LV-AA mutant; choline added at its EC20; activation, % at 10 µM; 2,500 tested, 91% active;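 active = primary screen active, with duplicate mean activation above negative control mean plus 3 SD, cut at about 11% in these data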
HEK293 MP dye: membrane potential response in parental HEK293 cells, counter-screen for CHT activator project, cell-based, membrane potential dye; shares compounds with CHT PAM; membrane potential dye fluorescence (FDSS); measured after EC20 choline addition; ratio readout change at 10 µM, hits read low; 2,500 tested, 62% active; AID 623908, 2012;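 active = duplicate-averaged ratio beyond 3 SD from buffer wells, up or down, though filed actives are nearly all decreases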
Hits are given with their value; 0 = inactive; - = no result shown; ! = repeats disagree. The list is not random: actives were taken first. Their share in the collection is about 1.3%.

SMILES	procasp3 activ	CHT PAM	proCasp7 act	CHT block	CHT act confirm	HEK293 MP dye	others
Cc1ccc(OCCOc2cccc(C=C3C(=O)NC(=O)NC3=O)c2)cc1	0	0	0	0	-	-
C=CCn1c(O)c(C(CC)=NC(C)c2ccccc2)c(=O)[nH]c1=O (centres undefined)	0	0	0	-4.99	-	-	CHT inh conf=48.8%;HEK293 MPD ctr=0
CSc1nc(N2CCN(C)CC2)c2ccccc2n1	0	6.3	0	0	47	-68
COC(=O)C1=C(c2cc3ccccc3o2)C[C@@H]2CC[C@H]1N2C(=O)N1CCCC1	0	0	0	-6.2	-	-	CHT inh conf=65%;HEK293 MPD ctr=0
COC(=O)C1=C(c2ccc(-c3ccccc3)c(F)c2)C[C@@H]2CC[C@H]1N2C(=O)NCCOc1ccc(OC)cc1	0	-	0	-	-	-
CC(=O)O[C@@H]1CC[C@]2(C)C3CC[C@]4(C)C(=O)[C@H](O)CC4C3[C@@H](OC(C)=O)C[C@H]2C1 (some centres undefined)	0	-	0	-	-	-
O=C([O-])c1ccc(-[n+]2c(-c3ccccc3)cc(-c3ccccc3)cc2-c2ccccc2)cc1	0	0	0	0	-	-
c1ccc2c(CN3CCCCCCC3)c[nH]c2c1	0	0	0	-11	-	-	CHT inh conf=2.7%;HEK293 MPD ctr=0
CN(C)c1nc(-c2ccccc2)[n+](C)s1	0	0	0	0	26.2	-48.7
COc1cc2c(cc1O)C[C@H]1NCCc3cc4c(c-2c31)OCO4	0	0	0	0	-	-
CN1CCCN(C(=O)COc2ccc(F)cc2Cl)CC1	0	0	0	0	-	-
Cn1c(O)c(/C=N/c2ncccn2)c(=O)n(C)c1=O	0	0	0	0	38.1	-35.6
COC(=O)C1=C(c2c(C)noc2C)C[C@@H]2CC[C@H]1N2C(=O)NC1Cc2ccccc2C1	0	-	0	-	-	-
COC(=O)C1=C(c2ccc(S(C)(=O)=O)cc2)C[C@@H]2CC[C@H]1N2C(=O)NC(C)C	0	0	0	0	-	-
CC(=O)OC(C)(C)/C=C/C(=O)C(C)(O)C1[C@H](O)C[C@@]2(C)C3CC=C4C(CC[C@@H](O)C4(C)C)[C@]3(CO)C(=O)C[C@]12C (some centres undefined)	0	8.67	0	0	-	-
COC(=O)C1=C(c2ccccc2OCc2ccccc2)C[C@@H]2CC[C@H]1N2C(=O)NCCCOC(C)C	0	-	0	-	-	-
Clc1ccc(C[n+]2c(-c3ccccc3)cc(-c3ccccc3)cc2-c2ccccc2)cc1	0	0	0	-8.87	-	-
OCC[N+]12CCC(CC1)C(C(O)(c1ccccc1)c1ccccc1)C2 (centres undefined)	0	0	0	0	-	-
CCOc1cc(/C=C2/C(=O)NC(=O)N(c3ccc(CC)cc3)C2=O)ccc1OC(=O)c1cccs1	0	0	0	-6.63	-	-	CHT inh conf=59.1%;HEK293 MPD ctr=0
CN1CCN(c2ccc([N+](=O)[O-])c(NCc3ccco3)c2)CC1	0	0	0	0	-	-
S=C=Nc1cccc(C2(N3CCCCC3)CCCCC2)c1	0	0	0	0	-	-
CN1CCN(C(=O)OC2c3nccnc3C(=O)N2c2ccc(Cl)cn2)CC1 (centres undefined)	0	9.83	0	0	67.7	-59.6
COCCCN1Cc2ccccc2C1=N	0	0	0	0	-	-
C#C[C@]1(O)[C@H](O)CC2C3CC[C@H]4C[C@@H](O)CC[C@]4(C)C3CC[C@@]21C (some centres undefined)	0	-	0	-	-	-
Cc1sc2ccccc2c1CC1=NCCN1	0	7.8	0	0	46	-50
SMILES	procasp3 activ	CHT PAM	proCasp7 act	CHT block	CHT act confirm	HEK293 MP dye	others
CCc1ccc(NC(=O)CCNC(=O)N2C[C@H]3C[C@@H](C2)c2cccc(=O)n2C3)cc1	0	0	0	0	-	-
Cc1cccc(NP(=O)(Oc2ccccc2F)Oc2ccccc2F)c1	0	0	0	0	22.6	0
COC(=O)C1=C(c2c(C)noc2C)C[C@@H]2CC[C@H]1N2C(=O)NCc1ccco1	0	-	0	-	-	-
CC(C)OC(=O)c1c(N)n(CC2CCCO2)c2nc3ccccc3nc12 (centres undefined)	0	0	0	0	-	-
Cc1cc(Cc2c(O)[nH]c(=S)[nH]c2=O)ccc1OC(C)C	0	0	0	0	-	-
CCC[N+]12CCC(CC1)C(=C(c1ccccc1)c1ccccc1)C2	0	6.48	0	0	16.4	0
CC[n+]1c(/C=C/N(C)c2ccccc2)sc2ccc(Cl)cc21	0	0	0	0	14.9	-39.5
C[C@]12CC[C@H](O)C[C@@H]1CC[C@@H]1[C@@H]2CC[C@]2(C)[C@@H](C(=O)O)C[C@@H]12	0	0	0	-13.7	-	-	CHT inh conf=0;HEK293 MPD ctr=0
C[n+]1ccc(-c2ccccc2)c2ccccc21	0	8.6	0	0	85	-70
CCCC(=O)NC(Oc1ccccc1Cl)C(Cl)(Cl)Cl (centres undefined)	0	0	0	-5.05	-	-	CHT inh conf=0;HEK293 MPD ctr=0
COc1cc2c(cc1OC)-c1c3c(cc4c1[C@@H](C2)N(C)CC4)OCO3	0	0	0	0	42	-48
O=C(NCNC(=O)NC1C(=O)NC(=O)N1CO)NC1C(=O)NC(=O)N1CO (centres undefined)	0	0	0	0	-	-
CCCC[N+]12CCC(CC1)C(=C(c1ccccc1)c1ccccc1)C2	0	9.4	0	0	61.3	0
CN1[C@H]2CC[C@@H]1C(C(=O)N1CCOCC1)=C(O)C2	0	-	0	-	-	-
NC(N)=Nc1ccc2[nH]c3c(c2c1)C[C@@]1(O)[C@H]2Cc4ccc(O)c5c4[C@@]1(CCN2CC1CC1)[C@H]3O5	0	8.32	0	0	11.5	-32.8
C[n+]1c(-c2ccccc2)sc2ccccc21	0	0	0	0	51.5	-42
O=P1(N(CCCl)CCCl)NCCCO1 (centres undefined)	0	0	0	0	-	-
Cc1cc(Cl)ccc1OCC(=O)N1CCN(C)CC1	0	0	0	0	-	-

High-throughput results: PubChem, several laboratories
